Consider 3 compounds from ChEMBL document CHEMBL1138733, “Chimeric cyclodepsipeptides as mimetics for the anthelmintic PF1022A” (2004).

Structures are written as SMILES.

Experiment [1] relates to Haemonchus contortus. Description: anthelmintic activity as the percent reduction in faecal egg count in sheep infected with 5000 Haemonchus contortus L3 larvae at 0.01 mg/kg.
Experiment [2] concerns Haemonchus contortus. Description: anthelmintic activity as the eggs per gram of faeces in sheep infected with 5000 Haemonchus contortus L3 larvae at 0.01 mg/kg.
In experiment [3] the test system is Bos taurus. Description: anthelmintic activity as the percent reduction in faecal egg count in sheep infected with 5000 Haemonchus contortus L3 larvae at 0.1 mg/kg. In kind it is functional, Ovis aries, Feces. The method, boiled down: (§1)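 Merino or Schwarzkopf sheep (25–35 kg) infected with 5000 H. contortus L3, dosed after the pre-patency period, orally in gelatine capsules or intravenously. Faecal egg counts by Wetzel-modified McMaster method, per gram of fresh faeces, at regular intervals before and after treatment. Activity as eggs per gram and percent reduction versus pretreatment. Untreated controls sampled at matching times.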

In experiment [4] the test system is Bos taurus. The experiment can be described thus: anthelmintic activity as the eggs per gram of faeces in sheep infected with 5000 Haemonchus contortus L3 larvae at 0.1 mg/kg. In kind it is functional, Ovis aries, Feces. The method, boiled down: as §1

On to `CC(C)C[C@H]1C(=O)N[C@H]2CCC3SC[C@@H](C(=O)O[C@H](C)C(=O)N(C)[C@@H](CC(C)C)C(=O)O[C@H](Cc4ccccc4)C(=O)N(C)[C@@H](CC(C)C)C(=O)O[C@H](C)C(=O)N1C)N3C2=O` (stereo partly drawn), for which, in experiment [1], the Reduction worked out at 95%. The Activity in experiment [2] is reported as 83 eggs/g.
In experiment [1], `CC(C)C[C@H]1C(=O)O[C@H](Cc2ccccc2)C(=O)N(C)[C@@H](CC(C)C)C(=O)O[C@H](C)C(=O)N(C)[C@@H](CC(C)C)C(=O)N2CCC[C@@H]2C(=O)N2CCC[C@H]2C(=O)O[C@H](C)C(=O)N1C` registered a Reduction of 98%. The same compound showed an Activity in experiment [2] of 50 eggs/g.
Turning to `CC(C)C[C@H]1C(=O)O[C@H](Cc2ccccc2)C(=O)N(C)[C@@H](CC(C)C)C(=O)O[C@H](C)C(=O)N(C)[C@@H](CC(C)C)C(=O)O[C@H](Cc2ccccc2)C(=O)N(C)[C@@H](CC(C)C)C(=O)O[C@H](C)C(=O)N1C`, the values for the Reduction in experiment [3] and in experiment [1] were 100% and 43%, respectively. Besides, the Activity in experiment [4] is 0 eggs/g; in experiment [2], 573 eggs/g.
